# Bioassay records as filed in PubChem BioAssay.
# Most compounds without a hit are left out; they make up all but 3.7% or so of the library.
# proCasp7 act – procaspase-7 activators, primary screen, counter-screen for procaspase-3 activator project, biochemical, absorbance, HTS, human; 330,000 tested, 0.093% active; Caspase-7 (Homo sapiens), P55210; AID 463210, 2010; activation, % at 8.5 µM; recombinant procaspase-7, Ac-DEVD-pNA absorbance 405 nm; D23A/D198A/D206A triple mutant, cannot self-cleave; scale: DMSO 0, 5 µM enzyme 100;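 active means percent activation above the screen-wide mean plus 3 SD, cut at about 25% in these data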
# Target sequence (P55210 whole entry D23A/D198A/D206A): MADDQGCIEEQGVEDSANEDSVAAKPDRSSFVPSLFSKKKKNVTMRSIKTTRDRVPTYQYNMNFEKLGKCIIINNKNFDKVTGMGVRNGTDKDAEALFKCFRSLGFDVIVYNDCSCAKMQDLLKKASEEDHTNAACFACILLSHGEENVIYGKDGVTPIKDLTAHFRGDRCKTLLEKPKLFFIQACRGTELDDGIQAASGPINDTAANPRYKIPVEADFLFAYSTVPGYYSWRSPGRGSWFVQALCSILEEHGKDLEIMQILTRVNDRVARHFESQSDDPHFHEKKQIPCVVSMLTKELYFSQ
#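 signal = Epi-absorbance of released pNA at 405 nm, two timepoints | assay system = Uncleavable procaspase-7 mutant enzyme | reagent = Ac-DEVD-pNA substrate, 400 µM as added | times = 1 h enzyme–compound preincubation and 2 h substrate reaction, both 25 °C | benchmarks = low DMSO alone, high DMSO plus 5 µM PC-7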
# proCasp3 act – activators of human procaspase-3 D3A mutant, primary screen, biochemical, absorbance, PC-3 D3A mutant, single concentration | AID 463141, 2010 | Caspase-3 (Homo sapiens), P42574 | recombinant procaspase-3 D3A, Ac-DEVD-pNA absorbance 405 nm | activation, % at 8.5 µM | 330,000 tested, 0.11% active;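 active means activation above the mean of all tested compounds plus 3 SD, cut at about 21% in these data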;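 further: 0% = DMSO alone and 100% = DMSO wells spiked with extra 5 µM PC-3 D3A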
# Target sequence (P42574 whole entry D9A/D28A/D175A): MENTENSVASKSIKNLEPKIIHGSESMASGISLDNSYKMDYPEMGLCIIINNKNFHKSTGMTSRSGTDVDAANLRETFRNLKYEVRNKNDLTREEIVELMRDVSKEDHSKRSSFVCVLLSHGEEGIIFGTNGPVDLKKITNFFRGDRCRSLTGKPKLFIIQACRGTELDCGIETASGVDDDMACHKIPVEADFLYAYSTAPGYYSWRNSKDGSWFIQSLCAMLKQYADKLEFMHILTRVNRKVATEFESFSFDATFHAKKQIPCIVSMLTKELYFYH
#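 material = Procaspase-3 D3A mutant | probe or stimulus = Ac-DEVD-pNA | compound = single dose, 8.5 µM nominal compound, 0.8% DMSO | timing = 1 h preincubation, 2 h reaction | measured by = 405 nm absorbance of p-nitroaniline, reads at 0 and 120 min | benchmarks = DMSO-only low control, 5 µM PC-3 D3A high control | repeats = singlicate, each compound tested once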
# aDG glyco up – activators of alpha-DG glycosylation, primary screen, uHTS, Pro5-aDG cells, AlphaScreen; alpha-DG glycosylation AlphaScreen (IIH6); 0% Pro5, 100% B10-LARGE cell signal; activation, % at 10 µM; 360,000 tested, 0.22% active; AID 624168, 2012;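 active means activation of at least 8% versus controls, or a plate z-score of at least 8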;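 further: Pro5 are CHO cells carrying HIG-tagged alpha-DG that lacks glycosylation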
# MPTP inh – mitochondrial permeability transition pore inhibitors, primary screen, biochemical, isolated mouse mitochondria, absorbance | Ca2+ swelling absorbance, 30 min | 360,000 tested, 1.4% active | inhibition, % at 10 µM;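 active means inhibition of 50% or more, scaled per plate between neutral and stimulator controls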;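 further: 0% = DMSO wells given calcium and 100% = 1 mM EGTA wells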
# NR3A LBD binder – binders of NR3A ligand-binding domain, primary screen, biophysical, differential scanning fluorimetry, uHTS; AID 1259313, 2017; Tm shift relative to glycine control, % at 25 µM; 340,000 tested, 2.5% active; Glutamate receptor ionotropic, NMDA 3A (GRIN3A) ligand-binding domain; NR3A LBD differential scanning fluorimetry, Tm shift; 0% = protein alone, 100% = glycine-bound protein;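 active means melting temperature shift of at least 10% of the positive control shift, at one fixed dose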
# PC3 D3A act – procaspase-3 activators, counter-screen for dual procaspase-3/7 activator project, biochemical, absorbance, PC-3 D3A mutant, human | shares compounds with proCasp7 act | recombinant PC-3 D3A, Ac-DEVD-pNA absorbance 405 nm; aspartates 9, 28, 175 changed to alanine; 100% = enzyme control | activation, % at 8.5 µM | 290 tested, under 10 active | AID 493114, 2011;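 active means mean percent activation across triplicates above a set limit taken from the earlier primary procaspase-3 screen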;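 further: 0% = DMSO wells and 100% = DMSO wells with 5 µM added PC-3 D3A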
# Procasp7 act – activation of procaspase-7 enzyme – biochemical, absorbance, human, dual procaspase-3/-7 activator project, confirmation | AID 493115, 2011 | shares compounds with proCasp7 act | 290 tested, under 10 active | recombinant procaspase-7, Ac-DEVD-pNA absorbance 405 nm; D23A/D198A/D206A mutant that cannot self-cleave | activation, % at 8.5 µM;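 active means mean activation above a set limit carried over from the earlier primary screen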;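 further: 0% = DMSO only and 100% = DMSO with added 5 µM PC-7 enzyme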
# * = called active by the depositor; nt = no result given.
SMILES,proCasp7 act,proCasp3 act,aDG glyco up,MPTP inh,NR3A LBD binder,PC3 D3A act,Procasp7 act
C=CCNC(=S)N/N=C/c1ccc(N(CC)Cc2ccccc2)cc1,37*,24*,2,3,0,-19,-14
O=c1c(-c2nnc(SCc3ccc(Cl)cc3Cl)o2)cccn1Cc1ccccc1,87*,24*,1,10,-10,-12,-12
CCN(CC)c1ccc(/C=N/NC(=S)NCc2ccccc2)cc1,43*,67*,0,3,0,-26,-29
CCN(CC(=O)Nc1ccc(OC)cc1)CC(=O)Nc1sc2c(c1C(=O)OC)CCCC2,4,10,0,1,0,nt,nt
COc1ccc(CN(C)C(=O)c2ccc(OCC(=O)Nc3cccc(C(F)(F)F)c3)c(OC)c2)cc1,nt,nt,3,19,nt,nt,nt
CC(=O)Nc1nc(COc2ccccc2)cs1,17,0,0,-2,0,nt,nt
CC(=O)Nc1ccc(-c2ccnc3c2CC(C)(C(=O)NCc2ccc(F)c(F)c2)O3)cc1 (stereo unspecified),nt,nt,0,1,nt,nt,nt
Cc1cc(C(=O)OCC(=O)N2CCc3ccccc32)ccc1[N+](=O)[O-],8,-1,0,-1,0,nt,nt
CCNC(=S)N(Cc1cccs1)Cc1cc2cc(OCC)ccc2[nH]c1=O,-11,1,0,2,-9,nt,nt
Cc1ccc(OCc2cc(C(=O)N(C)C3CCCc4ccccc43)no2)cc1C (stereo unspecified),nt,nt,0,1,nt,nt,nt
O=C(Nc1nnc(CC2=CCCCC2)s1)c1cccs1,7,0,0,-2,-10,nt,nt
O=C(Oc1ccc(/C=N/NC(=O)c2ccccn2)cc1)c1cccc(Br)c1,nt,nt,0,-1,-7,nt,nt
COc1ccc(OC)c(CCNC(=O)c2ccc(CS(=O)Cc3ccc(Cl)cc3)o2)c1 (stereo unspecified),7,1,0,-1,-4,nt,nt
Nc1nc(Nc2ccccc2)nc2ccccc12,9,11,1,1,-2,nt,nt
O=C(Nc1nccs1)c1cc2c(s1)-c1ccccc1OC2,28*,30*,0,1,-7,-29,-35
O=C(NCCN1CCN(Cc2ccccc2)CC1)c1ccc(CS(=O)(=O)c2c(Cl)cccc2Cl)o1,nt,nt,0,-1,nt,nt,nt
Cc1ccccc1CN1C[C@H]2CON(C)[C@H]2C[C@H]1c1cccc(Br)c1,nt,nt,0,10,nt,nt,nt
O=c1oc2ccc3ccccc3c2cc1-c1nc2ccccc2o1,28*,-2,1,0,-18,-30,-35
CCCn1c(=N)c(S(=O)(=O)c2ccccc2)cc2c(=O)n3ccccc3nc21,42*,-26,0,2,-1,-30,-33
COc1ccc(-c2cc(C(=O)OC3CCOC3=O)c3ccccc3n2)cc1OC (stereo unspecified),28*,27*,3,-3,1,15,10
Cn1c(CC(=O)Nc2ccccc2F)nnc1SCC(=O)Nc1nncs1,38*,0,0,0,-1,3,-1
COc1cc2c(cc1OC)C(C)N(C(=O)c1cc3c(s1)-c1ccccc1OC3)CC2 (stereo unspecified),37*,26*,0,-1,-6,13,11
Nc1ccccc1-c1nc2ccccc2c(=O)o1,34*,27*,0,1,-2,-30,-36
CC(=O)c1cccc(NC(=O)c2ccc(-c3c(C)noc3C)c3ccoc23)c1,nt,nt,0,-1,nt,nt,nt
CCOC(=O)c1nc(Nc2cc(Cl)ccc2OC)c2ccccc2n1,26*,8,0,0,10*,-25,-33
SMILES,proCasp7 act,proCasp3 act,aDG glyco up,MPTP inh,NR3A LBD binder,PC3 D3A act,Procasp7 act
CCOP(=O)(OCC)c1nc(-c2cccc3ccccc23)oc1NCc1ccc(OC)cc1,61*,36*,0,1,-1,-29,-36
COC(=O)C1C(O)=C(C=Nc2ccc(N)cc2)C(=O)CC1(C)C (stereo unspecified),36*,11,1,0,-1,3,0
COc1ccc(C2C3=C(CC(C)(C)CC3=O)Nc3c2c(=O)[nH]c(=O)n3Cc2ccccc2)cc1OC (stereo unspecified),26*,12,0,-1,-2,-27,-34
NS(=O)(=O)c1ccc(N2N=C(c3ccccc3)CC2c2cccc(Cl)c2)cc1 (stereo unspecified),44*,39*,1,-2,24*,-31,-33
O=C(Nc1ccc(Cc2ccncc2)cc1)C1CCC(N2C(=O)C3C4C=CC(C5CC45)C3C2=O)CC1 (stereo unspecified),30*,-6,2,26,1,2,27*
CSc1nc(-c2ccccc2)c(C#N)c(=O)[nH]1,4,-1,0,4,0,nt,nt
O=c1c(O)c(-c2ccc3c(c2)OCO3)oc2ccccc12,30*,37*,0,0,0,23*,19
CN(C)c1nc(-c2ccccc2)c2cnn(Cc3ccccc3)c2n1,34*,18,1,4,-1,-29,-36
CC(=O)Nc1ccc(C2=NN(c3ccccc3)C(c3ccccc3)C2)cc1 (stereo unspecified),46*,218*,1,0,-8,-28,-36
NC(=O)c1cccnc1Nc1ccccc1F,-1,-8,0,0,-1,nt,nt
O=S(=O)(Nc1ccc(-c2ccc3nncn3n2)cc1)c1ccccc1F,-2,1,0,-2,2,nt,nt
CC(=O)Nc1ccc(C2CC(c3ccc(Cl)cc3)=NN2c2ccccc2)cc1 (stereo unspecified),136*,163*,1,1,15*,-28,-34
COc1ccc(C2CC(c3ccccc3Cl)=NN2c2ccc(S(N)(=O)=O)cc2)cc1 (stereo unspecified),47*,27*,1,-1,11*,-29,-34
